Series [1] can be described thus: Toxicity in ip dosed BDF1 mouse. The conditions noted are these: in vivo. In kind it is organism-based. The gist of the method:
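Acute toxicity in female BDF1 mice, reported as LD50 in mg/kg and mmol/kg.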

Series [2] relates to Ehrlich. Nature of the series: Antitumor activity against mouse EAC allografted in BDF1 mouse assessed as inhibition of tumor growth < LD50 administered as ip. In kind it is functional.
Series [3] can be described thus: Toxicity in mouse L1210 cells allografted immunosuppressed BDF1 mouse assessed as mortality dosed intraperitoneally <LD50 after 60 days. In kind it is organism-based. The note with it: in vivo, ip, read-out: Activity.
For series [4], the system named is Ehrlich. Nature of the series: Antitumor activity against mouse EAC allografted in BDF1 mouse assessed as cure from tumor at < LD50 administered as ip after 180 days. In kind it is functional, organism-based. In outline:
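Mice bearing Ehrlich ascites carcinoma were treated with ester. Cure was defined as survival to 180 days.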

The next series concerns L1210. Nature of the series: Antitumor activity against mouse L1210 cells allografted in immune competent BDF1 mouse assessed as increase of host survival at < LD50 administered as ip after 60 days. In kind it is functional.

From ChEMBL document CHEMBL3272073, “3-Fluoro-1-hydroxypropan-2-one (fluorohydroxyacetone) and some esters. Syntheses and effects in BDF mice” (J Med Chem, 1977) come the findings set out here.

SMILES strings stand for the structures. Activity calls are given as the source filed them.

For the compound `O=C(CF)COC(=O)c1ccc([N+](=O)[O-])cc1`, in series [1], the LD50 amounted to 370 µmol/kg.
The same measure, in the same setting: in the case of `O=C(OCC(O)CF)c1ccccc1` (stereo not given) it was 230 µmol/kg.
Turning to `O=C(CF)COP(=O)(O)O`, the LD50 in series [1] was 150 µmol/kg. Moreover, the TGI result in the series on Ehrlich [2] was “Active”.
For `O=C(CCl)COC(=O)c1cc([N+](=O)[O-])cc([N+](=O)[O-])c1`, in series [1], the LD50 stood at 880 µmol/kg.
The same measure, in the same setting: then `COC(CF)(COC(=O)c1ccccc1)OC`, with 230 µmol/kg; and `COC(CO)(CF)OC`, with 200 µmol/kg; and `OCC(O)CF` (stereo not given), with 210 µmol/kg.
Same read-out and setting: then `O=C(CO)CF`, with 220 µmol/kg.
As for `O=C(OCC(O)CCl)c1ccccc1` (stereo not given), in series [1], the median lethal dose (LD50) came out at 2100 µmol/kg.
The compound `CC(=O)COC(=O)c1ccccc1` showed an LD50 in series [1] of 7860 µmol/kg.
`O=C(CCl)COC(=O)c1ccccc1` came in with an LD50 in series [1] of 330 µmol/kg. Moreover, the mortality at 1440 h in series [3] came to 85%. Also, the outcome with Ehrlich [4] was Active. In the series with L1210, the Survival stood at 85%.
For `CC(=O)OCC(=O)CF`, the LD50 in series [1] was 220 µmol/kg.
`O=C(CCl)COP(=O)(O)O` returned an LD50 in series [1] of 360 µmol/kg.
Regarding `CC(=O)OCC(CCl)OC(C)=O` (stereo not given), the LD50 in series [1] was 1740 µmol/kg.
The same measure, in the same setting: then `CC(=O)OCC(=O)CCl`, with 470 µmol/kg; and `C1CCC(NC2CCCCC2)CC1.O=P(O)(O)OCC(O)CF`, with 300 µmol/kg; and `OCC(O)CBr` (stereo not given), with 1370 µmol/kg.
In the case of `O=C(CF)COC(=O)c1ccccc1`, the LD50 in series [1] was determined as 180 µmol/kg. For the same compound, the TGI entry with Ehrlich [2] was “Active”.
Regarding `O=C(OCC(O)CBr)c1ccccc1` (stereo not given), in series [1], the LD50 was 1370 µmol/kg.
Same read-out and setting: then `OCC(O)CCl` (stereo not given), with 1800 µmol/kg; and `C1CCC(NC2CCCCC2)CC1.O=P(O)(O)OCC(O)CCl`, with 2100 µmol/kg; and `O=C(CBr)COC(=O)c1ccccc1`, with 120 µmol/kg.
`O=C(CCl)COC(=O)c1ccc([N+](=O)[O-])cc1` displayed an LD50 in series [1] of 660 µmol/kg. Moreover, the result in the series on Ehrlich [4] was Active.
In series [1], `CC(=O)OCC(CF)OC(C)=O` (stereo not given) yielded an LD50 of 220 µmol/kg.
